# CaV13 FRET inh: Primary screen for inhibitors of IQ motif and Ca2+-dependent inactivation inhibitor domain binding in CACNA1D, Förster resonance energy transfer in living cells, …. HEK cells, CFP/YFP FRET ICDI-IQ, plate reader, 10 min; percent FRET-ratio fall versus neutral wells. inhibition, % at 12.3 µM. AID 743397. 340,000 compounds, 0.098% hits;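 active = mean replicate inhibition of at least 30% and at least 1% of replicates passing that level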
# CAL PDZ FP-1: human CAL PDZ-peptide interaction inhibition; 330,000 compounds, 0.02% hits; purified CAL PDZ, TMR-peptide fluorescence polarization, 1 h; Q9HD26; inhibition, % at 20 µM;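 active = highest replicate inhibition of at least 40%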
#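 Control set: unlabelled peptide and DMSO controls / Material: purified CerCALP PDZ construct / Timing: 1 h incubation at room temperature before polarization reading / Doses: 20 µM, one dose / Detection: fluorescence polarization (mP)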
# C-LANA FP: inhibitors of KSHV LANA C-terminal domain DNA binding. MBP-C-LANA/FAM-LBS DNA binding, fluorescence polarization. inhibition, % at 9 µM. 340,000 compounds, 0.078% hits. AID 504423;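 active = highest replicate inhibition at or above 60% at 9 µM, even if other replicates fall short; inactive = all replicates below 60% inhibition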
# CAL PDZ FP-2: CAL PDZ (human) peptide binding inhibition; AID 602252; purified CAL PDZ, TMR-peptide fluorescence polarization, 1 h; inhibition, % at 24.9 µM; 300,000 compounds, 0.92% hits;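 active = mean inhibition of at least 30% with at least half of replicates also reaching 30%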
# Keap1-Nrf2 PPI: disrupts human Keap1 binding to Nrf2 peptide; Q14145; Keap1 Kelch-Nrf2 peptide fluorescence polarization, 1536-well; inhibition, % at 9.4 µM; 340,000 compounds, 0.15% hits; AID 504523; in the data active = inhibition above about 12%;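 note: human Keap1 Kelch domain with fluorescein labeled Nrf2 9mer peptide probe; higher means more block of Keap1 binding to Nrf2 peptide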
# LANA-H2B inh: blocks KSHV LANA binding to histone H2A/H2B | Q9QR71 | cell-free LANA-H2A/H2B peptide, fluorescence polarization | inhibition, % (test concentration not listed) | 320,000 compounds, 0.6% hits | AID 2629; in the data active = inhibition mostly above about 10%, no sharp cut-off; inactive = mostly below about 6.7%
# Target sequence (Q9QR71 whole entry, looked up): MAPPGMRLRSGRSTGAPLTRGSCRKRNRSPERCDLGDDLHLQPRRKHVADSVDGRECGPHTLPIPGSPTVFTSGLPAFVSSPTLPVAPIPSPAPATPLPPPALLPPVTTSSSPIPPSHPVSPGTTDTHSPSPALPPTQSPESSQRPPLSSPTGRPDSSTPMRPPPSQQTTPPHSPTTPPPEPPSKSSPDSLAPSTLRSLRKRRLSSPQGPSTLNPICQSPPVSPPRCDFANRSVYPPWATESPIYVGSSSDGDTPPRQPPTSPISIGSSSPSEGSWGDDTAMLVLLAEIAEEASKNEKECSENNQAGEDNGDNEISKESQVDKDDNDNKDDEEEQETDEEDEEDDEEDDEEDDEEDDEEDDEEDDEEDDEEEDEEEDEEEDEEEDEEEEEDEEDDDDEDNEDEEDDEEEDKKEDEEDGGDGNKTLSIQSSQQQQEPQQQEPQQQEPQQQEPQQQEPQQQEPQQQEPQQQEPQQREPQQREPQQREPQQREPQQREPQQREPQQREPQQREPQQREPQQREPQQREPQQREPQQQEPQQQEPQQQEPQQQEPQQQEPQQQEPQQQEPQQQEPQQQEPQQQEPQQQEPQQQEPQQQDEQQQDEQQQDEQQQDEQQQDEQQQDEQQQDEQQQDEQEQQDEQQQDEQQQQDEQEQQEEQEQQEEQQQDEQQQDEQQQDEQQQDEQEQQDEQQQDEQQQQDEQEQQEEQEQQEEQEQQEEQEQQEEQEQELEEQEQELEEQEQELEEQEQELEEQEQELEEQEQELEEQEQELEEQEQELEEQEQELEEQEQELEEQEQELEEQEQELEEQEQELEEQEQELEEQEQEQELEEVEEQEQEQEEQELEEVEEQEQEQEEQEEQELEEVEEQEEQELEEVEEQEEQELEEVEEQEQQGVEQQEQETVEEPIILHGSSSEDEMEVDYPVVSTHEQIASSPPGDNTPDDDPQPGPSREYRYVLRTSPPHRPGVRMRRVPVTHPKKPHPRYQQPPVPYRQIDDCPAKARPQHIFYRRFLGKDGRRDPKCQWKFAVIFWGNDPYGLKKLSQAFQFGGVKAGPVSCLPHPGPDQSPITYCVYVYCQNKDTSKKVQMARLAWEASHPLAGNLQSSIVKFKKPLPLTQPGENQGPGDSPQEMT
# Numbers stand for hits; i = inactive; nt = no result shown; + = active, no number. An excerpt weighted towards active compounds, which were near 1.5% of everything screened.
SMILES,CaV13 FRET inh,CAL PDZ FP-1,C-LANA FP,CAL PDZ FP-2,Keap1-Nrf2 PPI,LANA-H2B inh
O=C(NCc1ccccc1)[C@@H]1CCCN1C(=O)[C@H]1CCCN1C(=O)c1ccc(F)c(F)c1,i,nt,nt,nt,nt,nt
COc1ccc2c(c1)[C@@]1(OCCC=C[C@H]1C)C(=O)N2Cc1ccccc1C(F)(F)F,i,nt,nt,nt,nt,nt
Cc1cccc(OCc2nnc(SCC(=O)Nc3cccc(C(=O)N4CCOCC4)c3)n2C)c1,i,i,i,i,i,i
CC(NC(=S)NC(=O)c1ccccc1Br)c1ccccc1 (centres undefined),i,nt,i,76.7,i,i
Cc1c(NC2(C#N)CCCC2)c(=O)n(-c2ccccc2)n1C,nt,i,i,78,i,i
O=C(Nc1nc2n(n1)C(c1ccc(Cl)cc1)CC(c1ccc(Cl)cc1)N2)c1ccco1 (centres undefined),nt,nt,nt,nt,nt,i
O=C(CCCN1C(=O)c2cccnc2C1=O)N1CC(=O)N(CCc2ccccc2)C(=O)C1,i,i,i,i,i,25
CCOc1cc(N2CCOCC2)c(OCC)cc1NC(=O)CN1CCCC1,i,i,i,94.2,i,i
CC(=O)N1CCN(c2ccc(NCc3ccc4c(c3)OCO4)cc2)CC1,i,i,i,i,i,i
COc1cccc(C(=O)C2CCCN(C(=O)c3ccccn3)C2)c1 (centres undefined),i,i,i,73,i,i
COc1cc(NC(=O)c2ccco2)c(OC)cc1NC(=O)c1cc(OC)c(OC)c(OC)c1,nt,i,i,97.0,i,i
COc1ccc(CNc2ccc(-c3ccc(OC)cc3)nn2)cc1,i,i,i,i,i,i
CC1CN(S(=O)(=O)c2ccc(CN3C(=O)c4cccnc4C3=O)s2)c2ccccc2O1 (centres undefined),i,i,i,52,i,i
COc1cc(OC)cc(C(=O)Nc2nnc(SCC(=O)NCc3ccco3)s2)c1,i,i,i,i,i,39
CC(=O)Nc1cccc(C)c1,nt,i,i,i,i,i
CCn1ccnc1CN(C)Cc1cn(-c2cc(C)ccc2C)nc1-c1ccccc1,i,i,i,i,i,20
COc1ccc(Nc2nc3ccccc3c(=O)[nH]2)cc1,i,i,i,i,i,21.5
O=C(c1ccc2c(c1)OCO2)C1CCCN(Cc2cc(F)ccc2-n2cccn2)C1 (centres undefined),i,i,i,57.0,i,i
O=C1OC(CC(=O)N(Cc2nnc(-c3ccccc3Cl)o2)C2CC2)c2ccccc21 (centres undefined),i,i,i,nt,i,20
COc1ccc(OC)c(NC(=O)C2CC(C)=C(C)CC2C(=O)O)c1 (centres undefined),i,i,i,43,i,i
O=C(CN1C(=O)C2CC=CCC2C1=O)Nc1nc2ccccc2[nH]1 (centres undefined),i,nt,i,46.9,i,i
O=C1NC(=O)/C(=C\c2ccc(O)cc2O)S1,i,i,i,51.8,i,i
CCS(=O)(=O)c1nc(S(=O)(=O)c2ccc(C)cc2)c(N2CCC3(CC2)OCCO3)s1,i,i,i,i,i,i
CCCN(CC(=O)Nc1ccccc1C)C(=O)CCCc1c[nH]c2ccccc12,i,i,i,132,i,i
C/C(=N/NC(=O)c1cc(C)[nH]n1)c1ccco1,i,i,i,i,i,i
SMILES,CaV13 FRET inh,CAL PDZ FP-1,C-LANA FP,CAL PDZ FP-2,Keap1-Nrf2 PPI,LANA-H2B inh
C[C@H]1COc2cc(N3CCCCC3)ccc2S(=O)(=O)N1,i,nt,nt,nt,nt,nt
C[C@H](NC(=O)C[C@@H]1C[C@@H]2c3cc(NC(=O)C4CCC4)ccc3O[C@@H]2[C@@H](CO)O1)c1ccccc1,i,nt,nt,nt,nt,nt
COc1ccc(S(=O)(=O)NCCC(=O)OCC(=O)c2ccc[nH]2)cc1[N+](=O)[O-],i,i,i,45.9,i,nt
CCN(C[C@H]1N[C@@](C)(C(=O)OC)[C@H]2C(=O)N(C)C(=O)[C@@H]12)C(=O)c1ccc(F)cc1,i,i,i,i,i,nt
Cc1ccc(-n2nc3c(c2NC(=O)c2ccco2)CS(=O)(=O)C3)cc1,i,i,i,i,i,i
CC(C)CC1NC(=O)N(CC(=O)N(C)C2CCCCC2)C1=O (centres undefined),i,i,i,108,i,i
CC(C)[C@H](NS(=O)(=O)c1ccc(F)cc1F)C(=O)N1CCC[C@H]1C(=O)NCCc1ccccc1Cl,i,nt,nt,nt,nt,nt
COc1ccc(S(N)(=O)=O)cc1C(=O)NCC(C)(C)N1CCOCC1,i,i,i,i,i,i
CCCCNC(=O)c1ccc2nc(-c3ccco3)c(-c3ccco3)nc2c1,i,i,i,nt,i,i
O=C1[C@H](c2ccccc2)[C@@H](c2ccncc2)N1c1ccncc1,i,nt,nt,nt,nt,nt
Clc1ccccc1N=Nc1ccccn1,i,i,i,i,14,nt
CCCOc1ccc(/C=N/NC(=O)CSc2ccccn2)cc1OC,i,i,i,nt,i,12
Cc1cc2c(c(=O)o1)[C@@]1(C(=O)N(C)c3c(Br)cccc31)C1=C(CCCC1=O)O2,i,nt,nt,nt,nt,nt
Nc1ccc(NC(=O)c2ccc(C(=O)Nc3ccc(N)cc3)cc2)cc1,i,i,i,i,i,i
COc1ccc(C(=O)NCC(=O)OCC(=O)Nc2cc([N+](=O)[O-])ccc2F)cc1,i,i,i,+,i,i
COc1ccc(OC)c(NC(=O)Cn2cccc2)c1,i,i,i,nt,i,17
C[C@H](CO)N1C[C@H](C)[C@@H](CN(C)C(=O)Nc2cccc(Oc3ccccn3)c2)OCc2cn(nn2)CCCC1=O,i,nt,nt,nt,nt,nt
Cc1cc(OCCn2ccnc2)cc(C)c1Cl,i,i,i,i,i,i
Cc1nn2c3ccccc3nc2c2ccccc12,nt,43,i,nt,i,i
O=C(Nc1cc([N+](=O)[O-])ccc1Cl)C1CC1,i,i,i,i,i,i
CCN(CC)CCCNC(=O)c1cc(-c2ccc(Cl)c(Cl)c2)on1,i,i,i,nt,i,19
CCOc1ccc(/C=N/NC(=O)c2ccoc2C)cc1OC,i,i,i,182.1,i,i
NC(=O)COC(=O)c1ccc(NS(=O)(=O)c2ccc3c(c2)OCCO3)cc1,i,i,i,76,i,i
Cc1cc(-c2ccccc2)c2ccc(NC(=O)C(C)(C)C)nc2n1,45.4,i,i,i,i,i
COc1ccc(NC(=O)CSc2cn[nH]n2)c(OC)c1,i,i,i,i,i,34

# Source: PubChem BioAssay
